Measured values from ChEMBL document CHEMBL4665798, “Novel Human Urate Transporter 1 Inhibitors as Hypouricemic Drug Candidates with Favorable Druggability” (J Med Chem, 2020).

Test system: Mus musculus
Assay: Hypouricemic activity in Kunming mouse model of xanthine/potassium oxonate-induced acute hyperuricemia assessed as decrease in serum uric acid level at 2 mg/kg administered 3 hrs prior to xanthine/potassium oxonate and measured after 6 hrs relative to control
Format: functional
Set-up: scale not given: the % may be the effect or the level left
Conditions: time 9 hrs
In short: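 Male Kunming mice, hyperuricemia induced by intragastric xanthine plus subcutaneous potassium oxonate (0.2 mL each). […] Groups: normal vehicle, untreated model, active control, test. Serum uric acid measured. Decrease ratio = (model SUA − compound SUA)/(model SUA − vehicle SUA).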

## O=C(O)CCCSc1nc2cccnc2n1-c1ccc(C2CC2)c2ccccc12
  Activity: 1.07%

## Cc1cc(C)c(-n2c(SC(C)(C)C(=O)O)nc3cccnc32)c(C)c1
  Activity: -4.96%

## CC(Sc1nc2cnccc2n1-c1ccc(C#N)c2ccccc12)C(=O)O (stereo unspecified)
  Activity: 27.84%

## CCOC(=O)C1(Sc2nc3cnccc3n2-c2ccc(C#N)c3ccccc23)CCC1
  Activity: 14.44%

## CCOC(=O)CSc1nc2ncccc2n1-c1ccc(C2CC2)c2ccccc12
  Activity: 33.56%

## COC(=O)CCCSc1nc2cnccc2n1-c1ccc(C#N)c2ccccc12
  Activity: 8.96%

## CCOC(=O)C(C)Sc1nc2cnccc2n1-c1ccc(C2CC2)c2ccccc12 (stereo unspecified)
  Activity: 49.46%

## CC(C)(C)S(=O)(=O)NC(=O)CSc1nnc(Br)n1-c1ccc(C2CC2)c2ccccc12
  Activity: 5.94%

## CCOC(=O)C(C)Sc1nc2cccnc2n1-c1c(C)cc(C)cc1C (stereo unspecified)
  Activity: 22.34%

## CS(=O)(=O)NC(=O)CSc1nnc(Br)n1-c1ccc(C2CC2)c2ccccc12
  Activity: 81.53%

## CCOC(=O)C1(Sc2nc3ncccc3n2-c2ccc(C3CC3)c3ccccc23)CCC1
  Activity: 47.9%

## O=C(CSc1nnc(Br)n1-c1ccc(C2CC2)c2ccccc12)NS(=O)(=O)c1ccc(F)cc1
  Activity: 75.17%

## Cc1cc(C)c(-n2c(SC(C)C(=O)O)nc3cccnc32)c(C)c1 (stereo unspecified)
  Activity: 37.04%

## CC(C)S(=O)(=O)NC(=O)CSc1nnc(Br)n1-c1ccc(C2CC2)c2ccccc12
  Activity: 11.99%

## CCOC(=O)C(C)(C)Sc1nc2cccnc2n1-c1c(C)cc(C)cc1C
  Activity: 41.56%

## CCOC(=O)CSc1nc2cccnc2n1-c1cccc2ccccc12
  Activity: 4.03%

## N#Cc1ccc(-n2c(SCCCC(=O)O)nc3ncccc32)c2ccccc12
  Activity: 20.3%

## CCOC(=O)CCCSc1nc2cnccc2n1-c1ccc(C2CC2)c2ccccc12
  Activity: 47.37%

## O=C(O)CSc1nc2cccnc2n1-c1cccc2ccccc12
  Activity: 2.25%

## CCOC(=O)C1(Sc2nc3ncccc3n2-c2ccc(C#N)c3ccccc23)CCC1
  Activity: 34.56%

## Cc1cc(C)c(-n2c(SCC(=O)O)nc3cccnc32)c(C)c1
  Activity: 18.26%

## O=C(CSc1nnc(Br)n1-c1ccc(C2CC2)c2ccccc12)NS(=O)(=O)c1cccs1
  Activity: 63.94%

## CCOC(=O)CCCSc1nc2cccnc2n1-c1cccc2ccccc12
  Activity: 37.38%

## CCOC(=O)C(C)(C)Sc1nc2cnccc2n1-c1ccc(C2CC2)c2ccccc12
  Activity: 68.65%

## O=C(CSc1nnc(Br)n1-c1ccc(C2CC2)c2ccccc12)NS(=O)(=O)C1CC1
  Activity: 17.54%

## CCOC(=O)C(C)(C)Sc1nc2cccnc2n1-c1ccc(C2CC2)c2ccccc12
  Activity: 2.61%

## Cc1cc(C)c(-n2c(SCCCC(=O)O)nc3cccnc32)c(C)c1
  Activity: 13.05%

## CC(Sc1nc2cccnc2n1-c1cccc2ccccc12)C(=O)O (stereo unspecified)
  Activity: -1.78%

## CCOC(=O)CCCSc1nc2ncccc2n1-c1ccc(C2CC2)c2ccccc12
  Activity: 33.6%

## N#Cc1ccc(-n2c(SCCCC(=O)O)nc3cnccc32)c2ccccc12
  Activity: 11.19%

## COC(=O)CCSc1nc2cnccc2n1-c1ccc(C#N)c2ccccc12
  Activity: 11.47%

## COC(=O)C(C)(C)Sc1nc2cnccc2n1-c1ccc(C#N)c2ccccc12
  Activity: 9.09%

## CCOC(=O)CSc1nc2cnccc2n1-c1ccc(C2CC2)c2ccccc12
  Activity: 40.79%

## CCOC(=O)CSc1nc2cccnc2n1-c1c(C)cc(C)cc1C
  Activity: -2.2%

## CC(C)(C)c1ccc(S(=O)(=O)NC(=O)CSc2nnc(Br)n2-c2ccc(C3CC3)c3ccccc23)cc1
  Activity: 15.1%

## CC(C)(Sc1nc2cnccc2n1-c1ccc(C2CC2)c2ccccc12)C(=O)O
  Activity: 37.89%

## CCOC(=O)CSc1nc2cccnc2n1-c1ccc(C2CC2)c2ccccc12
  Activity: 41.96%

## CCOC(=O)C(C)(C)Sc1nc2ncccc2n1-c1ccc(C#N)c2ccccc12
  Activity: 12.71%

## O=C(O)CSc1nc2cccnc2n1-c1ccc(C2CC2)c2ccccc12
  Activity: 43.69%

## CC(C)(Sc1nc2cccnc2n1-c1cccc2ccccc12)C(=O)O
  Activity: 0.32%

## CC(C)(Sc1nc2cnccc2n1-c1ccc(C#N)c2ccccc12)C(=O)O
  Activity: 15.24%

## CCOC(=O)C(C)Sc1nc2cccnc2n1-c1cccc2ccccc12 (stereo unspecified)
  Activity: -1.84%

## COC(=O)C(C)Sc1nc2cnccc2n1-c1ccc(C#N)c2ccccc12 (stereo unspecified)
  Activity: 17.9%

## CCOC(=O)C(C)Sc1nc2ncccc2n1-c1ccc(C2CC2)c2ccccc12 (stereo unspecified)
  Activity: 35.37%

## CCOC(=O)C(C)(C)Sc1nc2cccnc2n1-c1cccc2ccccc12
  Activity: 8.54%

## CC(C)(Sc1nc2ncccc2n1-c1ccc(C2CC2)c2ccccc12)C(=O)O
  Activity: 11.47%

## CC(C)(Sc1nc2ncccc2n1-c1ccc(C#N)c2ccccc12)C(=O)O
  Activity: 3.67%

## O=C(O)CSc1nc2cnccc2n1-c1ccc(C2CC2)c2ccccc12
  Activity: 42.17%

## COC(=O)CCSc1nc2ncccc2n1-c1ccc(C#N)c2ccccc12
  Activity: 5.12%

## CCOC(=O)C(C)Sc1nc2cccnc2n1-c1ccc(C2CC2)c2ccccc12 (stereo unspecified)
  Activity: 40.34%

## N#Cc1ccc(-n2c(SCC(=O)O)nc3ncccc32)c2ccccc12
  Activity: 51.91%

## O=C(O)CCCSc1nc2ncccc2n1-c1ccc(C2CC2)c2ccccc12
  Activity: 35.39%

## CCOC(=O)CCCSc1nc2cccnc2n1-c1ccc(C2CC2)c2ccccc12
  Activity: 23.73%

## N#Cc1ccc(-n2c(SCC(=O)O)nc3cnccc32)c2ccccc12
  Activity: 59.22%

## O=C(CSc1nnc(Br)n1-c1ccc(C2CC2)c2ccccc12)NS(=O)(=O)c1ccc(Cl)s1
  Activity: 53.44%

## N#Cc1ccc(-n2c(SC3(C(=O)O)CCC3)nc3ncccc32)c2ccccc12
  Activity: 60.74%

## O=C(O)CCCSc1nc2cnccc2n1-c1ccc(C2CC2)c2ccccc12
  Activity: 56.26%

## CCS(=O)(=O)NC(=O)CSc1nnc(Br)n1-c1ccc(C2CC2)c2ccccc12
  Activity: 11.04%

## O=C(CSc1nnc(Br)n1-c1ccc(C2CC2)c2ccccc12)NS(=O)(=O)c1ccc(Cl)cc1
  Activity: 76.46%

## CCOC(=O)CCCSc1nc2cccnc2n1-c1c(C)cc(C)cc1C
  Activity: 11.19%

## N#Cc1ccc(-n2c(SCCC(=O)O)nc3ncccc32)c2ccccc12
  Activity: 71.62%

## O=C(O)CSc1nc2ncccc2n1-c1ccc(C2CC2)c2ccccc12
  Activity: 34.5%

## O=C(O)CCCSc1nc2cccnc2n1-c1cccc2ccccc12
  Activity: 1.4%

## COC(=O)CSc1nc2ncccc2n1-c1ccc(C#N)c2ccccc12
  Activity: 9.51%

## O=C(O)C1(Sc2nc3cnccc3n2-c2ccc(C3CC3)c3ccccc23)CCC1
  Activity: 72.99%

## CCCS(=O)(=O)NC(=O)CSc1nnc(Br)n1-c1ccc(C2CC2)c2ccccc12
  Activity: 24.06%

## CCOC(=O)C1(Sc2nc3cnccc3n2-c2ccc(C3CC3)c3ccccc23)CCC1
  Activity: 41.35%

## CCOC(=O)C(C)(C)Sc1nc2ncccc2n1-c1ccc(C2CC2)c2ccccc12
  Activity: 45.58%

## COC(=O)CCCSc1nc2ncccc2n1-c1ccc(C#N)c2ccccc12
  Activity: 7.17%

## CC(C)(Sc1nc2cccnc2n1-c1ccc(C2CC2)c2ccccc12)C(=O)O
  Activity: -0.83%

## N#Cc1ccc(-n2c(SC3(C(=O)O)CCC3)nc3cnccc32)c2ccccc12
  Activity: 27.36%

## Cc1ccc(S(=O)(=O)NC(=O)CSc2nnc(Br)n2-c2ccc(C3CC3)c3ccccc23)cc1
  Activity: 79.41%

## O=C(CSc1nnc(Br)n1-c1ccc(C2CC2)c2ccccc12)NS(=O)(=O)c1ccccc1
  Activity: 64.65%

## COC(=O)C(C)Sc1nc2ncccc2n1-c1ccc(C#N)c2ccccc12 (stereo unspecified)
  Activity: 13%

## N#Cc1ccc(-n2c(SCCC(=O)O)nc3cnccc32)c2ccccc12
  Activity: 51.13%

## O=C(CSc1nnc(Br)n1-c1ccc(C2CC2)c2ccccc12)NS(=O)(=O)c1ccc([N+](=O)[O-])cc1
  Activity: 66.71%

## COC(=O)CSc1nc2cnccc2n1-c1ccc(C#N)c2ccccc12
  Activity: 14.54%

## C[C@H](Sc1nc2ncccc2n1-c1ccc(C2CC2)c2ccccc12)C(=O)O (stereo in doubt; 44a)
2 mg/kg
  Activity: 12.87%

## C[C@@H](Sc1nc2ncccc2n1-c1ccc(C2CC2)c2ccccc12)C(=O)O (stereo in doubt; 44b)
2 mg/kg
  Activity: 40.58%

## C[C@H](Sc1nc2ncccc2n1-c1ccc(C2CC2)c2ccccc12)C(=O)O (stereo in doubt; 44c)
2 mg/kg
  Activity: 31.02%

## C[C@@H](Sc1nc2ncccc2n1-c1ccc(C2CC2)c2ccccc12)C(=O)O (stereo in doubt; 44d)
2 mg/kg
  Activity: 98.04%

## C[C@H](Sc1nc2cnccc2n1-c1ccc(C2CC2)c2ccccc12)C(=O)O (stereo in doubt; 54a)
2 mg/kg
  Activity: 58.08%

## C[C@@H](Sc1nc2cnccc2n1-c1ccc(C2CC2)c2ccccc12)C(=O)O (stereo in doubt; 54b)
2 mg/kg
  Activity: 32.44%

## C[C@H](Sc1nc2cnccc2n1-c1ccc(C2CC2)c2ccccc12)C(=O)O (stereo in doubt; 54c)
2 mg/kg
  Activity: 93.54%

## C[C@@H](Sc1nc2cnccc2n1-c1ccc(C2CC2)c2ccccc12)C(=O)O (stereo in doubt; 54d)
2 mg/kg
  Activity: 57.89%

## CCc1oc2ccccc2c1C(=O)c1cc(Br)c(O)c(Br)c1 [BENZBROMARONE]
  Activity: 36%
